Screening results: PubChem BioAssay, Sanford-Burnham Center for Chemical Genomics
FAS TE block = FAS thioesterase domain inhibitors, primary screen, biochemical, fluorescence intensity, uHTS. AID 602261, 2012. inhibition, % at 15 µM. recombinant FAS-TE, OMFH fluorogenic substrate, fluorescence endpoint. Fatty acid synthase (Homo sapiens), P49327. actives 0.67% (n = 360,000);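 active = compounds whose normalised, plate-corrected inhibition of enzyme fluorescence in the single-dose primary screen is 50% or more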;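 also: 0% = DMSO with enzyme and 100% = substrate without enzyme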
Scp1 inh = Scp-1 phosphatase inhibitors, primary screen, biochemical, colorimetric, uHTS. Carboxy-terminal domain RNA polymerase II polypeptide A small phosphatase 1 (Homo …. Recombinant Scp1, phosphopeptide, malachite green phosphate absorbance. inhibition, % at 20 µM. actives 0.88% (n = 340,000);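 active = inhibition above about 50% at 20 µM, limit read from the data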;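 also: plate controls were DMSO wells with enzyme for no effect and wells lacking enzyme for full effect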
Target sequence (Q9GZU7 76-261 limits assumed): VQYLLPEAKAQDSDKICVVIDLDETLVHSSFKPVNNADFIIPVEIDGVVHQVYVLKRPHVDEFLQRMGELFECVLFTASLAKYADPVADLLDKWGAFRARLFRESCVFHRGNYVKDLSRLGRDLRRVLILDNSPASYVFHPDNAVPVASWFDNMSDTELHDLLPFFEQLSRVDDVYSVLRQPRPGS
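Material: truncated SCP-1 phosphatase (76-261aa) / Buffer or medium: 50 mM Tris acetate pH 5.5, 0.005% Tween-20, 10 mM MgCl2 / Compound dosing: one concentration, 20 µM, with 1.0% DMSO / Incubation: 45 min room-temperature reaction, 5 min colour, 30 min stabiliser / Detection: colorimetric free-phosphate detection, absorbance 630 nm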
STEP block = STEP phosphatase inhibitors, primary screen, biochemical, fluorescence intensity, uHTS; actives 0.25% (n = 360,000); inhibition, % at 20 µM; Tyrosine-protein phosphatase non-receptor type 5 (Homo sapiens), P54829; AID 588621, 2011; recombinant STEP, OMFP fluorogenic substrate;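 active = inhibition at 20 µM, scaled per plate between control wells, above about 37%, limit read from the data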;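 also: 0% = DMSO with enzyme and substrate and 100% = substrate only without enzyme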
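System: isolated STEP enzyme; schedule: 20 min enzyme reaction at room temperature, protected from light; medium: Bis-Tris buffer pH 6.0, 2.5 mM DTT, 0.005% Tween 20; signal: fluorescence, 480/540 nm; dosing: single compound dose of 20 µM, 1% DMSO final; also added: OMFP substrate, 25 µM final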
LMPTP block = LMPTP phosphatase inhibitors, primary screen, biochemical, fluorescence intensity, uHTS; inhibition, % at 20 µM; AID 651560, 2012; Low molecular weight phosphotyrosine protein phosphatase (Homo sapiens), P24666; recombinant LMPTP-A, OMFP fluorogenic substrate; actives 0.22% (n = 360,000);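 active = compounds that cut the enzyme signal by at least half of the control window in the single-dose screen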;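 also: plate controls were DMSO wells with enzyme plus substrate for no effect and substrate without enzyme for full effect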
Target sequence (P24666 whole entry, looked up): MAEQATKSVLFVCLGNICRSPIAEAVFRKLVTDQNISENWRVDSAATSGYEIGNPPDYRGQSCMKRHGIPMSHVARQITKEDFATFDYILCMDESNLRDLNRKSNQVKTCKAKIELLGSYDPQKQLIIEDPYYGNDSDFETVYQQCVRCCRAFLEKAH
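Test system – LMPTP-A phosphatase enzyme · Quantity – 0.625 nM LMPTP-A final · Reagent – OMFP substrate, 400 µM final · Dosing – one test concentration per compound, 20 µM, with 3% DMSO overall · Timing – 50 min enzyme reaction at room temperature, protected from light · Detection – fluorescence intensity · Controls – substrate-only low control, DMSO enzyme-plus-substrate high control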
SUMO1-SIM PPI = modulators of SUMO1 protein-protein interactions, primary screen, biochemical, uHTS; Small ubiquitin-related modifier 1 (Homo sapiens), P63165; SUMO1 binding to a labelled peptide, TR-FRET, 1 h; inhibition, % at 20 µM; actives 0.33% (n = 360,000); AID 602429, 2012; in the data active = inhibition above about 37%
Target sequence (P63165 whole entry, looked up): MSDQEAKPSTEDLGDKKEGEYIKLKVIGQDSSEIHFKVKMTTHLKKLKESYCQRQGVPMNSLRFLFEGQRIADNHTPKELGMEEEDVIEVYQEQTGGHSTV
Scp1 confirm = Scp-1 phosphatase inhibitors, retest, confirmation, biochemical, colorimetric, single concentration | shares compounds with Scp1 inh | recombinant SCP-1 catalytic domain, phosphate release, malachite green absorbance | inhibition, % at 20 µM | actives 61% (n = 2,500) | AID 540281, 2011;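 also: plate controls were DMSO with enzyme for no effect and buffer wells lacking enzyme for full effect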
MG interference = colorimetric readout interference by compounds, confirmation, artefact control for Scp-1 inhibitor project, biochemical, single concentration | Colorimetric interference counterscreen, malachite green absorbance 630 nm | apparent inhibition (interference), % at 20 µM | 2,500 tested, under 10 active | shares compounds with Scp1 inh;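 also: compounds added after enzyme reaction finished so only phosphate colour detection is probed; plate controls were DMSO wells with completed Scp-1 reaction for no effect and substrate wells lacking enzyme for full effect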
Scp1 DSF = Scp-1 binding by thermal shift, confirmation, orthogonal assay for Scp-1 inhibitor project, biophysical, differential scanning fluorimetry; shares compounds with Scp1 inh; Recombinant SCP1, Sypro Orange thermal shift Tm; thermal shift relative to vanadate control, % at 40 µM; actives 25% (n = 1,500); AID 540329, 2011;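 active = substances whose mean melting-temperature shift, as a percentage of the reference inhibitor's shift, reaches about 5.3%, limit read from the data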;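 also: 0% = Tm of DMSO wells and 100% = Tm with sodium orthovanadate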
STEP conf = STEP phosphatase inhibitor hit confirmation, biochemical, fluorescence intensity, single concentration; shares compounds with STEP block; recombinant STEP, OMFP fluorogenic substrate; inhibition, % at 20 µM; actives 32% (n = 520); AID 623866, 2012; call rule not given here;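 also: 0% = enzyme with substrate plus DMSO and 100% = substrate without enzyme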
* = called active by the depositor; . = no result given. Sampled rows, rich in hits. Any-hit rate of the full collection: about 1.9%.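 The calls were made as follows, unless noted: active = inhibition of at least 30% at 20 µM; inactive = the rest.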

SMILES	FAS TE block	Scp1 inh	STEP block	LMPTP block	SUMO1-SIM PPI	Scp1 confirm	MG interference	Scp1 DSF	STEP conf
O=C(COC(=O)CCCC1=NS(=O)(=O)c2ccccc2N1)Nc1ccc(Br)cc1	6	51*	-5	0	-8	-21	-19	.	.
O=C(O)Cc1cccc(=O)c(O)c1C(=O)O	-4	79*	68*	19	18	54*	-9	6.3*	88*
CCC(C)(C(=O)NC1CCCC1)N(Cc1cccs1)C(C)=O (configuration not stated)	-7	-2	2	-1	-1	.	.	.	.
O=C(COc1ccc(/C=N/NC(=O)c2ccccc2O)cc1)Nc1ccccc1	1	65*	85*	67*	1	65*	2	-11	24*
Cc1cc(C)n(CCCNC(=O)C2CC(=O)N(Cc3ccccc3)C2)n1 (configuration not stated)	-8	-3	-2	-4	-2	-3	-4	.	.
CCN(c1ccccc1)S(=O)(=O)c1cc(C(=O)O)ccc1C	-4	56*	95*	60*	12	46*	-15	0	19
Cc1ccc2oc(-c3cc(NC(=O)c4ncn[nH]4)ccc3O)nc2c1	-78	85*	78*	43	15	81*	-8	0	-1
CCN(CC)C(=O)COc1c(-c2ccco2)oc2ccccc2c1=O	-3	0	0	-2	-23	.	.	.	.
COc1ccccc1N(CC(=O)N1CCN(c2ccc(F)cc2)CC1)S(=O)(=O)c1ccc(C)cc1	30	-7	4	2	0	.	.	.	.
Cc1cc(=O)oc2cc(NC(=O)c3cccc(F)c3)ccc12	-3	63*	91*	30	13	35*	-17	-28	15
NC(=O)COC(=O)c1cccc(S(=O)(=O)N2CCN(c3ccccc3)CC2)c1	-3	6	1	-1	2	.	.	.	.
Cc1ccccc1Cn1cnc2c(cnn2C(C)(C)C)c1=O	0	-5	1	-1	0	.	.	.	.
COc1cccc(CNC(=O)CN(C)S(=O)(=O)c2ccc3c(c2)n(C)c(=O)c(=O)n3C)c1	0	-7	2	-1	5	-1	0	.	.
CCn1cc(C(=O)NCCc2ccc(C)cc2)c(=O)c2cc(S(=O)(=O)N(C)C)ccc21	.	5	.	.	.	.	.	.	.
CCN(CC(=O)Nc1ccccc1C(F)(F)F)C(=O)CCc1nc2sc3c(c2c(=O)[nH]1)CCCC3	-1	38	8	4	8	.	.	.	.
CN(C)c1ccc(C(=O)OCC(=O)Nc2ccc(S(N)(=O)=O)cc2)cc1	-5	99*	40*	18	58*	75*	-16	11*	101*
Clc1cc(CSc2ccccc2)nc(-c2ccccc2)n1	20	61*	3	3	2	36*	-21	-27	.
CSCCC(NS(=O)(=O)c1ccc(Cl)cc1)C(=O)OCc1c(Cl)cccc1Cl (configuration not stated)	34	-6	-5	1	0	.	.	.	.
CCCSc1nc(N2CCOCC2)c2c(c1C#N)CCCC2	44	-6	4	5	-1	.	.	.	.
Cc1ccc(S(=O)(=O)N2CCC(C(=O)OCC(=O)Nc3cc(S(C)(=O)=O)ccc3Cl)CC2)cc1C	12	0	-3	1	4	.	.	.	.
